Experimental data as given in ChEMBL document CHEMBL1153631, “On the role of topoisomerase I in mediating the cytotoxicity of 9-aminoacridine-based anticancer agents” (Bioorg Med Chem Lett, 2009).
The source made the active and inactive calls. The rule behind the calls is not given here.

Tests used:
NCI-H460 = assay: Cytotoxic activity against human H460 cells after 48 hrs by fluorescent resazurin dye assay; assay type: functional, cell-based; conditions: NCI-H460, 48 h
REH = assay: Cytotoxic activity against human REH cells after 48 hrs by fluorescent resazurin dye assay; assay type: functional, cell-based
SK-MEL = assay: Cytotoxic activity against human SK-MEL cells after 48 hrs by fluorescent resazurin dye assay; assay type: functional, cell-based
[1] = Cytotoxic activity against human SU-8686 cells after 48 hrs by fluorescent resazurin dye assay; assay type: functional, cell-based; conditions: SU.86.86, 48 h
[2] = Cytotoxic activity against human OCL3 cells after 48 hrs by fluorescent resazurin dye assay; assay type: functional, cell-based; conditions: OCL3, 48 h
[3] = Cytotoxic activity against mouse Hepa-1c1c7 cells after 48 hrs by fluorescent resazurin dye assay; assay type: functional, cell-based; conditions: Hepa-1c1c7, 48 h
MCF7 = assay: Cytotoxic activity against human MCF7 cells after 48 hrs by fluorescent resazurin dye assay; assay type: functional, cell-based; conditions: MCF7, 48 h
HeLa = assay: Cytotoxicity against human HeLa cells at 10 to 40 uM by coomassie blue assay in presence of topoisomerase 1-directed siRNA
[4] = molecular target: T1, DNA topoisomerase 1 (Homo sapiens) (UniProt P11387); assay: Inhibition of human topoisomerase 1-mediated relaxation of supercoiled plasmid O6#7 DNA at 100 uM after 30 mins by gel electrophoresis
T1 sequence (whole entry): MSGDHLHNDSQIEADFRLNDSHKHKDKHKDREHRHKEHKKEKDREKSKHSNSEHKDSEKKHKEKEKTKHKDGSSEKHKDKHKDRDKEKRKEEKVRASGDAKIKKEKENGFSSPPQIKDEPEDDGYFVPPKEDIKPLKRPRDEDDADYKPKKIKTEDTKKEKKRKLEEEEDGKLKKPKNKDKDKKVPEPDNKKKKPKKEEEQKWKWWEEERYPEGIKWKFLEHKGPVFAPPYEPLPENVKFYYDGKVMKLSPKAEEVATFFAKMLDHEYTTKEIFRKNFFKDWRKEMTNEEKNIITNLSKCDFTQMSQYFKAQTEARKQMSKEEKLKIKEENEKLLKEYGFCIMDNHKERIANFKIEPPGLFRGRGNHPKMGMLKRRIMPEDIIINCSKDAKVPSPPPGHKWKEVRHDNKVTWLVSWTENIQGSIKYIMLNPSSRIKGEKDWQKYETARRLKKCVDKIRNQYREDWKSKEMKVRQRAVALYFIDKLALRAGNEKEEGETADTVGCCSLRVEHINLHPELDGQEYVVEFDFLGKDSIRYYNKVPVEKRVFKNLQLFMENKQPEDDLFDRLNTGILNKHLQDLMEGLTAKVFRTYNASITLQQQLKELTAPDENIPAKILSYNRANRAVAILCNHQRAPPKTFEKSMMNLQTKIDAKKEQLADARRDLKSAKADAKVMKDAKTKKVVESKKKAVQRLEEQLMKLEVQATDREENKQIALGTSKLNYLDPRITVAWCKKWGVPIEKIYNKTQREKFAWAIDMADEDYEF
Outline: (§1)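 Supercoiled plasmid incubated with 2 units topoisomerase I and test agent at 8 μM or at a final 50 or 100 μM. A no-enzyme lane was included. Supercoiled and relaxed DNA bands were resolved on a gel. Four experiments.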

HCT-116 = assay: Cytotoxic activity against human HCT116 cells after 48 hrs by fluorescent resazurin dye assay; assay type: functional, cell-based; conditions: HCT-116, 48 h
DU-145 = assay: Cytotoxic activity against human DU145 cells after 48 hrs by fluorescent resazurin dye assay; assay type: functional, cell-based; conditions: DU-145, 48 h
[5] = molecular target: T1, DNA topoisomerase 1 (Homo sapiens); assay: Induction of covalent human topoisomerase 1-plasmid O6#7 DNA adduct stabilization assessed as appearance of nicked plasmid at 100 uM by agarose gel electrophoresis
Outline: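 Supercoiled plasmid aliquots incubated 30 min at 37 °C with nuclear extract containing 50 units topoisomerase I and test agent at 1.6 μM or 100 μM; the DNA products were then examined.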

[6] = molecular target: T1, DNA topoisomerase 1 (Homo sapiens); assay: Induction of covalent topoisomerase 1-DNA adduct stabilization in human MIA PaCa cells at 100 uM after 1 hr by ICE assay; assay type: cell-based
Outline: (§2)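 MiaPACA cells exposed to 20 or 100 μM agent for 1 h at 37 °C (vehicle 0.1% DMSO), then lysed with sarkosyl for the ICE bioassay. CsCl-purified DNA-positive gradient fractions were immunoblotted for topoisomerase I. Four independent experiments.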

[7] = molecular target: T1, DNA topoisomerase 1 (Homo sapiens); assay: Inhibition of human topoisomerase 1-mediated relaxation of supercoiled plasmid O6#7 DNA at 8 uM after 30 mins by gel electrophoresis; outline: as §1
[8] = molecular target: T1, DNA topoisomerase 1 (Homo sapiens); assay: Induction of covalent topoisomerase 1-DNA adduct stabilization in human MIA PaCa cells at 20 uM after 1 hr by ICE assay; assay type: cell-based; conditions: 100 uM, in the assay text read “100 uM” for “20 uM”; outline: as §2

| Structure (SMILES) | EC50 (NCI-H460) | EC50 (REH) | EC50 (SK-MEL) | EC50 [1] | EC50 [2] | EC50 [3] | EC50 (MCF7) | Activity (HeLa) | Activity [4] | EC50 (HCT-116) | EC50 (DU-145) | Activity [5] | Activity [6] | Activity [7] | Activity [8] |
| --- | --- | --- | --- | --- | --- | --- | --- | --- | --- | --- | --- | --- | --- | --- | --- |
| CN1CCN(C(=O)c2ccc3c(NC4CCN(Cc5ccccc5)CC4)c4ccccc4nc3c2)CC1 | 38.5 µM | 21 µM | 14.6 µM | 21.2 µM | 20.3 µM | 26.9 µM | 25.7 µM | Active | inactive | 29.2 µM | 32.4 µM | Active | Active | – | – |
| COc1ccc2c(c1)-c1nn(CCCN(C)C)c3ccc([N+](=O)[O-])c(c13)N2 | – | – | – | – | – | – | – | – | – | – | – | – | – | Active | – |
| CN1CCN(C(=O)c2ccc3c(NCCc4c[nH]c5ccccc45)c4ccccc4nc3c2)CC1 | 31.8 µM | 4.1 µM | 5.3 µM | 16.3 µM | 15.3 µM | 24.8 µM | 19.2 µM | – | inactive | 27.6 µM | 16.6 µM | – | – | – | – |
| CCN(CC)C(=O)c1ccc2c(NCCc3c[nH]c4ccccc34)c3ccccc3nc2c1 | 18.8 µM | 15.5 µM | 16 µM | 16.2 µM | 18.3 µM | 11.2 µM | 13.5 µM | – | inactive | 11.2 µM | 11.9 µM | – | – | – | Active |
| CN1CCN(C(=O)c2cccc3c(NCCc4c[nH]c5ccccc45)c4ccccc4nc23)CC1 | 16 µM | 19.7 µM | 16.7 µM | 6.8 µM | 39.8 µM | 55.9 µM | 37.2 µM | – | inactive | 29 µM | 37.2 µM | – | – | – | Active |
| CC[C@@]1(O)C(=O)OCc2c1cc1n(c2=O)Cc2cc3ccccc3nc2-1 | – | – | – | – | – | – | – | inactive | – | – | – | – | – | – | – |
